# ChEMBL document CHEMBL1268956, “3-Urea-1-(phenylmethyl)-pyridones as novel, potent, and selective EP3 receptor antagonists” (Bioorg Med Chem Lett, 2010)
# Assays:
# [1] = target: T1, Prostaglandin E2 receptor EP3 subtype (Homo sapiens, UniProt P43115); experiment: Antagonist activity at human EP3 receptor expressed in human U2OS cells assessed as inhibition of PGE2-induced intracellular calcium mobilization by FLIPR assay; format: functional, cell-based
# T1 sequence (P43115 whole entry): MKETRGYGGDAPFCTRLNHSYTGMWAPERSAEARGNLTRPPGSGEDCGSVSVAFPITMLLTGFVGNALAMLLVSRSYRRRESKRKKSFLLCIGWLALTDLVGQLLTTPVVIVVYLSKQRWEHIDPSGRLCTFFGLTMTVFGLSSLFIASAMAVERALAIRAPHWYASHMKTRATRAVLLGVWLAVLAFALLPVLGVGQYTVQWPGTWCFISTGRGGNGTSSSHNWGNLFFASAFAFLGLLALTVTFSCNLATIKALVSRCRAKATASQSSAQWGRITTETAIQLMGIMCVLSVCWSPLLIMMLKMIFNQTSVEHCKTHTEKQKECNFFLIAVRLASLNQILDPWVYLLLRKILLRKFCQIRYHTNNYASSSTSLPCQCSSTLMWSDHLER
# Cytochrome P450 2C9 = Cytochrome P450 2C9 (Homo sapiens, UniProt P11712); experiment: Inhibition of CYP2C9; format: ADME
# Cytochrome P450 2D6 = Cytochrome P450 2D6 (Homo sapiens, UniProt P10635); experiment: Inhibition of CYP2D6; format: ADME
# Cytochrome P450 3A4 = Cytochrome P450 3A4 (Homo sapiens, UniProt P08684); experiment: Inhibition of CYP3A4; format: ADME
# [2] = Permeability across artificial membrane; format: ADME; conditions: PAMPA; read-out: permeability
# Cytochrome P450 2C19 = Cytochrome P450 2C19 (Homo sapiens, UniProt P33261); experiment: Inhibition of CYP2C19; format: ADME
# [3] = Clearance in rat blood at 1.2 mg/kg, iv and 2 mg/kg, po; format: ADME, organism-based
# Method in brief: (§1)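 Rats dosed at 1.2 mg/kg iv and 2.0 mg/kg po. Blood clearance, half-life, steady-state volume of distribution and oral bioavailability derived from the iv and po arms.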
# [4] = Half life in rat blood at 1.2 mg/kg, iv and 2 mg/kg, po; format: ADME, organism-based; method in brief: as §1
# [5] = Volume of distribution at steady state in rat blood at 1.2 mg/kg, iv and 2 mg/kg, po; format: ADME, organism-based; conditions: read-out: Vdss; method in brief: as §1
# [6] = Oral bioavailability in rat blood at 1.2 mg/kg, iv and 2 mg/kg, po; format: ADME, organism-based; method in brief: as §1
# Chain of Cytochrome P450 3A4 (P08684 whole entry): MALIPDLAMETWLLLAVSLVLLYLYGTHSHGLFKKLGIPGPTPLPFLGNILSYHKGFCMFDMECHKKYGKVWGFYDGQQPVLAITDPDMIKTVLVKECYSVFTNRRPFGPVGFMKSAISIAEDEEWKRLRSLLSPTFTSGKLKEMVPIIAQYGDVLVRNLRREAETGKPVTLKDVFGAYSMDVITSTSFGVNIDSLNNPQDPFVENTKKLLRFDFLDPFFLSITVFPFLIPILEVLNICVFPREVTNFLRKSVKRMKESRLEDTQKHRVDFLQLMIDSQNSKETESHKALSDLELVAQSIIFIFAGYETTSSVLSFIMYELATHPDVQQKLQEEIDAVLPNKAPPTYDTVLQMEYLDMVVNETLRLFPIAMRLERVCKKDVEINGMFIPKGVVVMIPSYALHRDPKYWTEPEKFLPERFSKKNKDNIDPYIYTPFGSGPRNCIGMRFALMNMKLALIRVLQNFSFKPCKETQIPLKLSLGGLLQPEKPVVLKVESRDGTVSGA
# Chain of Cytochrome P450 2C9 (P11712 whole entry): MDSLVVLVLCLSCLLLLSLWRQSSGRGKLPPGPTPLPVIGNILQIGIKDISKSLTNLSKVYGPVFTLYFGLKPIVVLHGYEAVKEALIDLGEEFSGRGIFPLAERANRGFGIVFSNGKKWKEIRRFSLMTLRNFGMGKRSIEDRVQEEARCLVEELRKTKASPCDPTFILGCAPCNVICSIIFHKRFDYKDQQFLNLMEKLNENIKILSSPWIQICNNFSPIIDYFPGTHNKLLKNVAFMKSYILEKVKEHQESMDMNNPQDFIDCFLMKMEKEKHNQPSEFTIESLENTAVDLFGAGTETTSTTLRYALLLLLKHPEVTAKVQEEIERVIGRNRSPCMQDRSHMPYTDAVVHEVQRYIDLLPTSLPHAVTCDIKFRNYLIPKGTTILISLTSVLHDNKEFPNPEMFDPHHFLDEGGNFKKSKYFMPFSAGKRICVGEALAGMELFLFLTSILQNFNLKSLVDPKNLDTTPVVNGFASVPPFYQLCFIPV
# Chain of Cytochrome P450 2D6 (P10635 whole entry): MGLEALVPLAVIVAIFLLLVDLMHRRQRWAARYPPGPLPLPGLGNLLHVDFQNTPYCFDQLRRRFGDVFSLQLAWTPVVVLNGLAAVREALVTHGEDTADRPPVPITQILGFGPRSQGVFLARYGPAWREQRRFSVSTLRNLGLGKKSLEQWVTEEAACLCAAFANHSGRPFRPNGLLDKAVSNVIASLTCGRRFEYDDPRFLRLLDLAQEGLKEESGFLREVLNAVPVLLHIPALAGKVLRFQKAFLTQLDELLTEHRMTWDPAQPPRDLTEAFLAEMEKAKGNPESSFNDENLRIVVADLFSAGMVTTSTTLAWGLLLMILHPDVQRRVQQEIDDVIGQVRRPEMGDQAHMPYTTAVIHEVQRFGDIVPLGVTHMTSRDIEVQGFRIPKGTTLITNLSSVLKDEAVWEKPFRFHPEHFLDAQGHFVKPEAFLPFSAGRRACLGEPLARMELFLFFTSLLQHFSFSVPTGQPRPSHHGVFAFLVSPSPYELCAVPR
# Chain of Cytochrome P450 2C19 (P33261 whole entry): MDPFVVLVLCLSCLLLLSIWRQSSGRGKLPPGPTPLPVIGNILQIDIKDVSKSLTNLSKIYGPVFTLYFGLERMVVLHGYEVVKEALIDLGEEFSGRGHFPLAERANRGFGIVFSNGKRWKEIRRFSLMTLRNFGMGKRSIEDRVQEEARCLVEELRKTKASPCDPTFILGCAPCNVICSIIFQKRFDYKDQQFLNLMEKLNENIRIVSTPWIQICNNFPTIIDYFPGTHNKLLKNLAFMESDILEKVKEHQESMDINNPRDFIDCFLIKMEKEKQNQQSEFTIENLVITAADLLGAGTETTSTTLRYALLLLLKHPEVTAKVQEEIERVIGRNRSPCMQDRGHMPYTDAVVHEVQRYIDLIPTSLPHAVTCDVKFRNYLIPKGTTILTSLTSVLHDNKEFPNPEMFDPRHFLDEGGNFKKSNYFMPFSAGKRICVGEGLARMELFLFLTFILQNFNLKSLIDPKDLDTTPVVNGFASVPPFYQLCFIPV
Ki [1],Compound,other results
0.158 µM,O=C(Nc1ccccc1F)Nc1cccn(Cc2ccccc2Cl)c1=O,
1 µM,COc1cccc(NC(=O)Nc2cccn(Cc3ccc(Cl)cc3)c2=O)c1,
> 25.1 µM,O=C(Nc1ccc(C(F)(F)F)cc1)Nc1cccn(Cc2ccccc2Cl)c1=O,
0.794 µM,COc1cccc(NC(=O)Nc2cccn(Cc3cc(F)ccc3Cl)c2=O)c1,
3.16 µM,Cc1ccc(NC(=O)Nc2cccn(Cc3ccccc3Cl)c2=O)cc1,
2.51 µM,COc1cccc(NC(=O)Nc2cccn(Cc3ccccc3C)c2=O)c1,
0.1 µM,CCc1cccc(NC(=O)Nc2cccn(Cc3ccccc3F)c2=O)c1,
0.00631 µM,CCc1cccc(NC(=O)Nc2cccn(Cc3c(F)cccc3Cl)c2=O)c1,
> 25.1 µM,COc1ccc(NC(=O)Nc2cccn(Cc3ccccc3Cl)c2=O)cc1,
0.398 µM,O=C(Nc1cccc(I)c1)Nc1cccn(Cc2ccccc2Cl)c1=O,
1.26 µM,COc1cccc(NC(=O)Nc2cc(C)cn(Cc3ccccc3Cl)c2=O)c1,
0.794 µM,COc1ccc(Cn2cccc(NC(=O)Nc3cccc(OC)c3)c2=O)cc1,
1 µM,COc1cccc(NC(=O)Nc2cccn(Cc3ccccc3)c2=O)c1,
0.501 µM,COc1cccc(NC(=O)Nc2cccn(Cc3ccccc3F)c2=O)c1,
> 25.1 µM,COc1cccc(CC(=O)Nc2cccn(Cc3ccccc3Cl)c2=O)c1,
> 25.1 µM,COc1cccc(N(C)C(=O)Nc2cccn(Cc3ccccc3Cl)c2=O)c1,
0.2 µM,CCc1cccc(NC(=O)Nc2cccn(Cc3cccc(C(F)(F)F)c3)c2=O)c1,
1 µM,O=C(Nc1cccc(Cl)c1)Nc1cccn(Cc2ccccc2Cl)c1=O,
0.398 µM,COc1cccc(NC(=O)Nc2cccn(Cc3cccc(Cl)c3)c2=O)c1,
0.126 µM,O=C(Nc1ccccc1Cl)Nc1cccn(Cc2ccccc2Cl)c1=O,
> 25.1 µM,CC(=O)c1cccc(NC(=O)Nc2cccn(Cc3ccccc3Cl)c2=O)c1,
0.2 µM,CCc1cccc(NC(=O)Nc2cc(C)cn(Cc3ccccc3Cl)c2=O)c1,
0.251 µM,Cc1cccc(NC(=O)Nc2cccn(Cc3ccccc3Cl)c2=O)c1,
1 µM,O=C(Nc1cccc(Br)c1)Nc1cccn(Cc2ccccc2Cl)c1=O,
5.01 µM,O=C(Nc1ccccc1I)Nc1cccn(Cc2ccccc2Cl)c1=O,
> 25.1 µM,COC(=O)Cc1cccc(NC(=O)Nc2cccn(Cc3ccccc3Cl)c2=O)c1,

Ki [1],Compound,other results
1.26 µM,COc1cccc(NC(=O)Nc2cccn(Cc3ccc(F)cc3)c2=O)c1,
0.501 µM,CCc1cccc(NC(=O)Nc2cc(Cl)cn(Cc3ccccc3Cl)c2=O)c1,
0.126 µM,CCc1cccc(NC(=O)Nc2cccn(Cc3ccc(F)cc3Cl)c2=O)c1,
> 25.1 µM,N#Cc1cccc(NC(=O)Nc2cccn(Cc3ccccc3Cl)c2=O)c1,
1.26 µM,COc1cccc(NC(=O)Nc2cccn(Cc3cccc(C)c3)c2=O)c1,
0.126 µM,CCc1cccc(NC(=O)Nc2ccc(C)n(Cc3ccccc3Cl)c2=O)c1,
0.794 µM,Cc1ccccc1NC(=O)Nc1cccn(Cc2ccccc2Cl)c1=O,
> 25.1 µM,O=C(Nc1ccc(Cl)cc1)Nc1cccn(Cc2ccccc2Cl)c1=O,
> 25.1 µM,O=C(Nc1cccc(Cc2ccccc2)c1)Nc1cccn(Cc2ccccc2Cl)c1=O,
3.98 µM,CCc1ccccc1NC(=O)Nc1cccn(Cc2ccccc2Cl)c1=O,
> 25.1 µM,CCc1cccc(NC(=O)Nc2c(C)ccn(Cc3ccccc3Cl)c2=O)c1,
> 25.1 µM,CCc1ccc(NC(=O)Nc2cccn(Cc3ccccc3Cl)c2=O)cc1,
0.631 µM,COc1ccccc1NC(=O)Nc1cccn(Cc2ccccc2Cl)c1=O,
0.0631 µM,CC(C)c1cccc(NC(=O)Nc2cccn(Cc3ccccc3Cl)c2=O)c1,
> 25.1 µM,O=C(O)Cc1cccc(NC(=O)Nc2cccn(Cc3ccccc3Cl)c2=O)c1,
> 25.1 µM,COc1cccc(C(=O)Nc2cccn(Cc3ccccc3Cl)c2=O)c1,
1 µM,COc1cccc(NC(=O)Nc2cccn(Cc3cccc(F)c3)c2=O)c1,
1.58 µM,O=C(Nc1cccc(F)c1)Nc1cccn(Cc2ccccc2Cl)c1=O,
0.316 µM,COc1cccc(NC(=O)Nc2cccn(Cc3ccccc3Br)c2=O)c1,
0.0251 µM,COc1cccc(NC(=O)Nc2cccn(Cc3c(F)cccc3Cl)c2=O)c1,IC50 (Cytochrome P450 2C9): 3.7 µM; IC50 (Cytochrome P450 2D6): > 25 µM; IC50 (Cytochrome P450 3A4): > 25 µM; Papp [2]: 22 ×10⁻⁶ cm/s; IC50 (Cytochrome P450 2C19): 4.5 µM
0.398 µM,COc1cccc(NC(=O)Nc2cccn(Cc3ccc(F)cc3Cl)c2=O)c1,
0.158 µM,COc1cccc(NC(=O)Nc2cccn(Cc3ccccc3Cl)c2=O)c1,Papp [2]: 55 ×10⁻⁶ cm/s; clearance [3]: 24 mL/min/kg; half-life [4]: 1.3 h; Vd [5]: 3.4 L/kg; bioavailability [6]: 27%
2 µM,COc1cccc(Cn2cccc(NC(=O)Nc3cccc(OC)c3)c2=O)c1,
1.26 µM,COc1cccc(NC(=O)Nc2ccc(C)n(Cc3ccccc3Cl)c2=O)c1,
3.16 µM,COc1cccc(NC(=O)Nc2cccn(Cc3ccc(C)cc3)c2=O)c1,
